Sampled rows, rich in hits. Any-hit rate of the full collection: about 3%.
FID counter: counter-screen for HCV NS3 helicase inhibitors: DNA intercalator displacement; DNA fluorescent intercalator displacement, fluorescence; inhibition, % at 7.9 µM; 290,000 tested, 0.17% active; AID 1845; in the data active = inhibition above about 37%;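 also: 0% = vehicle and 100% = reference compound; higher means more ethidium bromide displaced from hairpin DNA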
TMEM16A inh: blocks the mouse calcium-activated chloride channel TMEM16A. 310,000 tested, 1.2% active. HEK293 TMEM16A/YFP iodide influx fluorescence, ionomycin. normalized B-score (activity score, 25-100; higher = stronger inhibition) at 10 µM. AID 588511. Q8BHY3;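 active = ratio plate-corrected score three or more library SD toward inhibition, starting fluorescence score within five deviations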;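 also: score derived from kinetic fluorescence span divided by baseline fluorescence per well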
SR-BI DiI-HDL act: activators of SR-BI mediated HDL lipid uptake | activation, % at 12.5 µM | CHO ldlA[mSR-BI] cells, DiI-HDL uptake fluorescence, 3 h; 100 = double the neutral-control signal | 320,000 tested, 0.096% active;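 active = mean replicate activation of at least 60% and every replicate at or above 60%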;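 also: 0% = median plate neutral-control signal and 100% = twice that signal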
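Test system: SR-BI-overexpressing, LDLR-lacking CHO cells; Medium: Ham's F12 with 0.5% BSA, HEPES 25 mM, pH 7.4; Schedule: 3 h, 37 °C; Technique: bottom-read fluorescence, 550/595 nm.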
TMEM16A act: activates or potentiates the mouse TMEM16A chloride channel | AID 623877 | B-score at 10 µM | HEK293 TMEM16A/YFP-H148Q/I152L, iodide quench fluorescence; active compounds read low | 340,000 tested, 0.3% active;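 active = fluorescence-ratio B-score plate-corrected deviation score at least 3 library SD below zero, with starting fluorescence score within 5 deviations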;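 also: channel opened by trigger with iodide after compound preincubation; score built on the fluorescence ratio of max minus min over baseline; more negative score means more quench and so TMEM16A activation or potentiation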
SR-BI HDL uptake: inhibitors of mouse SR-BI mediated HDL lipid uptake. Q61009. ldlA[mSR-BI] CHO cells, DiI-HDL uptake fluorescence, 3 h. inhibition, % at 12.5 µM. 320,000 tested, 0.96% active;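 active = mean replicate inhibition of at least 70% and a set share of replicates each scoring 70 or more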;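 also: 0% = median of neutral control wells and 100% = median of positive control wells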
Kir21 block: blocks the mouse Kir2.1 inward-rectifier potassium channel; AID 1672; B-score at 10 µM; HEK293-Kir2.1, FluxOR thallium flux fluorescence; active compounds read low; 310,000 tested, 0.85% active; P35561;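 active = fluorescence ratio B-score at or below minus 3 SD of library scores, with starting-brightness B-score within 2 SD, cut at about -4.2 in these data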;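 also: channel flux triggered by added potassium and thallium sulfate stimulus; B-score of peak minus minimum fluorescence over baseline after thallium stimulus; more negative B-score means stronger Kir2.1 block with less thallium influx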
Target sequence (P35561 whole entry, looked up): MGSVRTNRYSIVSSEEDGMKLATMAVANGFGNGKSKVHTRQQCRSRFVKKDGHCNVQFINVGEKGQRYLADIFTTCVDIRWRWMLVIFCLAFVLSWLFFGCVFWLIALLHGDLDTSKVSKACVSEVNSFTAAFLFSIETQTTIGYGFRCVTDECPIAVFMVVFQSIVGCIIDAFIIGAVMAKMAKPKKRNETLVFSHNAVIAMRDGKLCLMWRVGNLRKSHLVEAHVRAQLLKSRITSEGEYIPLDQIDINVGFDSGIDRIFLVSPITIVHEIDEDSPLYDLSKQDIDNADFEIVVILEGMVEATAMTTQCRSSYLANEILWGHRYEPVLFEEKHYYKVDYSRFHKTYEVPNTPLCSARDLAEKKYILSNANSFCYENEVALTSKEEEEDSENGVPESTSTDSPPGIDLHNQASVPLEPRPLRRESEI
An asterisk follows results filed as active; i = inactive; / = no result shown.

SMILES | FID counter | TMEM16A inh | SR-BI DiI-HDL act | TMEM16A act | SR-BI HDL uptake | Kir21 block
Cc1nc(C)n(C(C)CNC(=O)c2ccco2)n1 (configuration not stated) | 3 | i | 10 | i | -10 | 0.49
O=C(CSc1ccccc1F)NNC(=O)c1cncc(Br)c1 | / | / | 26 | i | -26 | /
Oc1ccccc1-c1nc(NCCN2CCOCC2)c2ccccc2n1 | 25 | i | -25 | i | 25 | -0.26
COc1ccccc1-c1nc(C#N)c(N2CCN(Cc3ccccc3)CC2)o1 | -33 | i | -28 | i | 28 | -0.29
CCCN(CCC)c1ccc(/C=C/c2ccc3cc(OCC)ccc3n2)cc1 | -11 | i | -71 | i | 71* | -0.92
CCn1nc([N+](=O)[O-])c(C(C#N)c2nc3cc(C(F)(F)F)ccc3s2)c(Cl)c1=O (configuration not stated) | 1 | i | -1 | i | 1 | -5.5*
COc1ccc(-c2[nH]ncc2/C=N\NC(=O)c2cccs2)cc1OC | -28 | i | -11 | i | 11 | 0.02
C[C@H](CO)N1C[C@H](C)[C@@H](CN(C)CC2CCCCC2)Oc2c(NS(=O)(=O)c3ccc(F)cc3)cccc2C1=O | / | / | 27 | i | -27 | /
O=[N+]([O-])c1ccc(O)c(Nc2c([N+](=O)[O-])ccc3nonc23)c1 | 6 | i | -15 | i | 15 | 0.46
NC(=O)c1ccc(N2CCNC(=O)C2)c([N+](=O)[O-])c1 | -3 | i | 11 | i | -11 | 0.33
CC1CCC(C(C)C)C(OC(=O)C[n+]2cc(-c3ccc(Cl)cc3)n3c2CCCCC3)C1 (configuration not stated) | 29 | i | -12 | i | 12 | -8.6*
COc1ccccc1OCCn1cc(/C=N/NC(N)=S)c2ccccc21 | -18 | i | -77 | i | 77* | -1.9
COc1ccc(/C=N/NC(=O)c2cc(-c3cccnc3)nc3ccccc23)c(OC)c1 | 5 | i | -74 | i | 74* | 0.33
O=C(Nc1nnc(SCc2ccccc2Cl)s1)C1COc2ccccc2O1 (configuration not stated) | -2 | 25* | 4 | i | -4 | 0
CC(=O)Nc1ccc(OCC(O)CN2CCN(S(=O)(=O)c3ccc(NC(C)=O)cc3)CC2)cc1 (configuration not stated) | -5 | 100* | 0 | i | 0 | 0.12
O=C(O)CNC(=O)c1ccccc1F | 6 | i | 37 | i | -37 | 0.93
COc1ccc([C@H]2CC(=O)C=C(c3ccc(Cl)c(C(F)(F)F)c3)C2)cc1 | / | / | -17 | i | 17 | /
C[C@H]1CN([C@@H](C)CO)C(=O)c2cc(NC(=O)NC3CCCCC3)ccc2O[C@H]1CN(C)C(=O)Nc1ccc(C(F)(F)F)cc1 | / | / | -74 | i | 74* | /
CCOc1ccc(-c2nc(CSCC(=O)NC3CC3)c(C)o2)cc1 | -34 | i | 3 | i | -3 | 0.42
Cc1ccccc1-n1c(SCc2c(C)noc2C)nnc1-c1cccnc1 | -13 | i | 2 | -5.2* | -2 | -3.3
COc1cc(/C=C2\SC(N3CCC(C)CC3)=NC2=O)ccc1O | -30 | i | -16 | i | 16 | -2.2
COc1cc(CNCc2ccccn2)ccc1OCC(N)=O | 1 | i | 2 | i | -2 | 2.1
CC(C)c1ccc(NC(=O)CSc2n[nH]c(=O)n2C2CC2)cc1 | -22 | i | 13 | i | -13 | -1.8
COc1cc(F)ccc1S(=O)(=O)N1CCN(C23CC4CC(CC(C4)C2)C3)CC1 | 3 | i | -7 | i | 7 | 0.05
COc1ccc(C(OCC(O)CNCCc2ccccc2)c2ccc(OC)cc2)cc1 (configuration not stated) | 41* | i | -4 | i | 4 | -6.7*
SMILES | FID counter | TMEM16A inh | SR-BI DiI-HDL act | TMEM16A act | SR-BI HDL uptake | Kir21 block
Cc1ccc(NC(=O)Nc2ccccc2)cc1[N+](=O)[O-] | 15 | i | -16 | i | 16 | 0.06
O=C(N/N=C/c1cc2c3c(c1O)CCCN3CCC2)c1ccccc1O | 6 | / | -140 | i | 140* | -1.3
O=C(O)c1ccc2c(=O)n3c(nc2c1)/C(=C/c1ccc(Cl)cc1Cl)CC3 | -20 | i | -6 | i | 6 | 0.96
CCC(C)[C@H]1CNCCN1CC1(c2ccccc2)CC1 (some centres not stated) | / | i | 25 | i | -25 | 0.49
Cc1ccc(C)c(NC(=S)N2CCN(c3cccc(C(F)(F)F)c3)CC2)c1 | -2 | i | -2 | i | 2 | 0.01
COc1ccc(CCNC(=O)COc2cccc3c2OC(C)(C)C3)cc1OC | / | i | 1 | i | -1 | -5.8*
Cc1oc(-c2ccccc2)cc1C(=O)Nc1ccccc1 | -7 | i | / | i | 90* | 1.5
Cc1ccc(C(C)NC(=O)C2CCCC2)cc1C (configuration not stated) | -7 | i | 4 | i | -4 | -1.4
CC1=CC(=O)c2c(O)ccc(O)c2C1=O | 6 | 100* | / | / | / | /
COc1ccc(/C(C)=N\Nc2nc(-c3ccccc3)cc(=O)[nH]2)cc1 | -4 | i | -73 | i | 73* | -0.13
COc1ccc(-c2noc(-c3ccccc3-c3ccccc3)n2)cc1 | -1 | 25* | -21 | i | 38 | 2.5
O=C1NC[C@H](c2ccccc2)OC(=O)[C@H](Cc2ccc(F)cc2)C/C=C\C[C@H]1CC(=O)N(CCO)Cc1ccccc1 | / | / | -8 | i | 8 | /
COc1ccccc1Nc1nc(-c2sc(NC(=O)c3ccco3)nc2C)cs1 | -7 | i | -85 | i | 85* | -0.01
CN(C)CCOc1ccc(C(C)(C)c2ccccc2)cc1 | 7 | i | -7 | i | 7 | 0.75
O=[N+]([O-])c1ccc(S(=O)(=O)Nc2ccncc2)cc1 | 0 | i | 7 | i | -7 | -0.12
O=S(=O)([O-])C(c1ccccc1)[n+]1ccccc1 (configuration not stated) | / | i | 31 | i | -31 | -1.4
Cc1ccccc1CN1C(=O)c2ccccc2Sc2ccc(C(=O)NCCN3CCOCC3)cc21 | 7 | i | 8 | i | -8 | -0.07
O=C(c1ccccc1F)N(Cc1ccc2c(c1)OCO2)Cc1cc2cc3c(cc2n2nnnc12)OCO3 | -3 | i | / | i | 72* | 1.8

Source: PubChem BioAssay
